The results in this text go back to PubChem BioAssay AID602216 (Southern Research Specialized Biocontainment Screening …, 2012).

Results filed as inconclusive are left out. Calls of active or inactive are those of the source.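 Rule for the calls: active = inhibition of 30% or more at any tested concentration; inactive = the rest, inconclusive results apart.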

For the first assay, the target named is M17 leucyl aminopeptidase (Plasmodium falciparum 3D7). The experiment in a line: PfM17LAP leucine aminopeptidase inhibitors, dose response, biochemical, QFRET, set 2 (AID 602216). The note with it: recombinant PfM17LAP, H-Leu-NHMec fluorogenic cleavage. In a few lines:
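System: recombinant P. falciparum M17 leucine aminopeptidase; Reagent: H-Leu-NHMec substrate, 0.1 mM; Medium: pH 7.5 buffer containing CoCl2; Controls: full-reaction wells as high signal, enzyme-free wells as background; Compound dosing: series from 100 to 0.2 µM; Measured by: fluorescence from released NHMec leaving group; Timing: 90 min reaction.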
Consider `O=C(Cc1ccc(Oc2ccccc2)cc1)NO`, for which the IC50 (as a rule, the concentration that gives 50% inhibition) was 410 nM.

`CCCCOc1ccc(CC(=O)N(C)O)cc1`: the IC50 was 18000 nM.

For `CN(O)C(=O)Cc1ccc(OCc2ccccc2)cc1`, the concentration for half-maximal inhibition (IC50) is 20600 nM.

As to `CC(C)(C(=O)NO)c1ccccc1`, the IC50 was 60300 nM.

As for `O=C(NO)c1cccc2ccccc12`, the IC50 was 9080 nM.

For the molecule `COc1ccc(CCCC(=O)NO)cc1`, the IC50 is 2850 nM.

`CC(C)COc1ccc(CC(=O)NO)cc1`: the IC50 was 950 nM.

`CCCCCCCCCC(=O)NO`: the IC50 is 1920 nM.

For `CCCCOc1ccc(CC(=O)NO)cc1`, the IC50 was 410 nM.

Regarding `CCCCOc1ccc(CCC(=O)NO)cc1`, the IC50 was 2300 nM.

On to `CCCCc1ccc(CC(=O)NO)cc1`, for which the IC50 is 380 nM.

For the molecule `CCCCOc1ccc(C(=O)NO)cc1`, the IC50 is 3300 nM.

In the case of `CCOc1ccc(CC(=O)NO)cc1`, the IC50 was 740 nM.

Regarding `Cc1ccc(CC(=O)NO)cc1`, the IC50 was 980 nM.

Consider `COc1ccc(CC(=O)NO)cc1`, for which the IC50 is 540 nM.

Consider `O=C(Cc1ccc(OCc2ccccc2)cc1)NO`, for which the IC50 is 630 nM.

Take `CCCCOc1ccc(CNc2c(N(C)O)c(=O)c2=O)cc1`: the IC50 was 33200 nM.

As for `O=C(Cc1ccc2c(c1)CCCC2)NO`, the IC50 is 180 nM.

Still in this assay, the particulars now being: recombinant PfM17LAP, H-Leu-NHMec fluorogenic cleavage; at 1.56 µM (top of the series).
As for `COC(=O)Cc1ccc(OCCN(C)C)cc1`, the inhibition result was “inactive”.

Staying with this assay, now noted: recombinant PfM17LAP, H-Leu-NHMec fluorogenic cleavage; at 100 µM (top of the series).
Turning to `CCC(C)Oc1ccc(CC(=O)OC)cc1` (stereo not drawn), the inhibition entry is “inactive”.

As for `COC(=O)Cc1ccc(OCC(C)C)cc1`, the inhibition entry is “inactive”.

Regarding `CCCOc1ccc(CC(=O)OC)cc1`, the inhibition entry is “inactive”.

Turning to `CCCCOc1ccc(CC(=O)O)cc1`, the inhibition entry was “inactive”.
